Pemphigus Ab inh: inhibitors of pemphigus antibody binding to human desmoglein-3; P32926; actives 0.48% (n = 310,000); binding (percent of control), % at 10 µM; DSG3-coupled beads, scFv-anti-DSG3-GFP binding, flow cytometry; hits give low values;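 active means binding more than 3 SD below its plate's average and above zero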;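 further: hits lower antibody fragment binding to DSG3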
GPR7 antag: blocks human GPR7 receptor signaling. actives 1.1% (n = 290,000). inhibition, % at 4.4 µM. GPR7-expressing cells, fluorescence antagonist assay. AID 1861; in the data active means inhibition above about 16%, passing the limit was not always enough;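 further: cells stimulated with the agonist NPW; 0% = agonist with vehicle and 100% = vehicle without agonist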
CHT inh: inhibits the human high affinity choline transporter | Q9GZV3 | CHT-expressing cells, membrane potential dye, choline response; hits give low values | B-score at 10 µM | actives 0.86% (n = 310,000) | AID 488975;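 active means B-score over 3 SD under the library average, and starting fluorescence ratio not unusually high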;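 further: choline stimulus applied at its EC90 after an EC20 pre-addition; B-score computed on integrated fluorescence ratio after choline addition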
CHT allo act: allosteric activators of human choline transporter CHT; actives 0.49% (n = 310,000); B-score at 10 µM; Q9GZV3; CHT-expressing cells, membrane potential dye, choline EC20; hits give high values; LV-AA mutant CHT in HEK293 cells;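 active means initial fluorescence not abnormally high and integrated response B-score, plate-corrected, over 3 SD above library mean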
T cell HTS: T cell immune modulators affecting CD8 T cell-vesicle binding; 2C CD8+ T cell-vesicle binding, flow cytometry; hits give low values; response (vesicle binding), % at 7 µM; actives 0.068% (n = 330,000);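 active means response, share of CD8 T cells binding vesicles, and their 90th percentile fluorescence all below set limits, cut at about 80% in these data, passing the limit was not always enough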;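 further: values below 100% mean blocked vesicle binding to the CD8+ T cells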
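Test system: purified 2C TCR transgenic mouse naive CD8+ T cells. Probe or stimulus: QL9-peptide-loaded Drosophila micro-vesicles bearing Ld, ICAM-1 and B7-1. Incubation: binding step 1.5 h, 37 °C, antibody labelling 20 min, ice. Measured by: flow cytometry of vesicle-bound cells.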
pCIP destab: p/CIP protein destabilization. Q05BA5. F442A p/CIP-EGFP cells, EGFP fluorescence, 16 h. decrease of EGFP signal, % at 10 µM. actives 0.01% (n = 290,000);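 active means EGFP signal decrease of at least 30% at 10 µM or well 3 SD below plate mean, unless failing retest; inactive means the rest, including hits failing retest or dose response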
Target sequence (Q05BA5 1-1403): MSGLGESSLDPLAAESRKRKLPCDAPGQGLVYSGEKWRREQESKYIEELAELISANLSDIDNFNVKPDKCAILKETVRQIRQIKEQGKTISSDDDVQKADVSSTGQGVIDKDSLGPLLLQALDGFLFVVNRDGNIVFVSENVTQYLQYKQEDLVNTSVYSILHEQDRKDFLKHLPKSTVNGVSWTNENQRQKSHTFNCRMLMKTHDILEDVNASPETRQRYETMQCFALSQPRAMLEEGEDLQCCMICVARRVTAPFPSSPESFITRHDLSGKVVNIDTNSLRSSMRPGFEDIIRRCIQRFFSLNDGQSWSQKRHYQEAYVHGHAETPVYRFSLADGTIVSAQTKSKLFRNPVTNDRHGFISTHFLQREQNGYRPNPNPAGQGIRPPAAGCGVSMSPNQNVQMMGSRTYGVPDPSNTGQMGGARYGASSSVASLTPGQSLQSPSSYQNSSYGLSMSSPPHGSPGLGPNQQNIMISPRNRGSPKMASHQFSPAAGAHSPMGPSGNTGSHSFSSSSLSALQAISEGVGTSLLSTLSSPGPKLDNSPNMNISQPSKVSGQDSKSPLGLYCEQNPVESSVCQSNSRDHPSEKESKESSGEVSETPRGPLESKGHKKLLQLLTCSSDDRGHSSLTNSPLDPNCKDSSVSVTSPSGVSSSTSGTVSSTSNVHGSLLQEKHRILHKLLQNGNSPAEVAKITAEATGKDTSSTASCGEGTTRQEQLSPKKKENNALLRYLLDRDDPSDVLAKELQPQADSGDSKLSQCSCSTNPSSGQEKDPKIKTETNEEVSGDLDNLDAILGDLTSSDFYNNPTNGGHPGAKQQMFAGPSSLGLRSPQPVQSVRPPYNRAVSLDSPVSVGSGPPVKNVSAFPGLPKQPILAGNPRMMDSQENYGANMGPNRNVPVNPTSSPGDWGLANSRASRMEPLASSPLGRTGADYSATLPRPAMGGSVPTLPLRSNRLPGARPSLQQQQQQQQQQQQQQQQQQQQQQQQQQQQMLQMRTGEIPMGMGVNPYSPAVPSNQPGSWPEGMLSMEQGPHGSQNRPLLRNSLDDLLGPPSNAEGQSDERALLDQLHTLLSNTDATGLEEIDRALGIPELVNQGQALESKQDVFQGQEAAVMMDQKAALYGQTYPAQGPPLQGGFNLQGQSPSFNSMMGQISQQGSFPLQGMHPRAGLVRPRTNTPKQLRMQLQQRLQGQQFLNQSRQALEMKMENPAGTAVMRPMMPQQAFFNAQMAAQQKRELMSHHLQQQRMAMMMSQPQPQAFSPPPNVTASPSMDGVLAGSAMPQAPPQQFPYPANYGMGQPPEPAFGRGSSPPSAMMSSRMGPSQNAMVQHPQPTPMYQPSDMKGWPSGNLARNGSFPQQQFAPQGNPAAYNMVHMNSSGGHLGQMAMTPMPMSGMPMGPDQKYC
CHT act confirm: confirmation of human choline transporter (CHT) activators; shares compounds with CHT allo act; CHT-expressing cells, membrane potential dye fluorescence (FDSS); % of choline EC20–EC90 response window; HEK293 expressing CHT LV-AA mutant; choline added at its EC20; activation, % at 10 µM; actives 91% (n = 2,500);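 active means primary screen active, with duplicate mean activation above negative control mean plus 3 SD, cut at about 11% in these data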
HEK293 MP dye: activity in parental HEK293 cells lacking CHT | ratio readout change at 10 µM, hits read low | membrane potential dye fluorescence (FDSS); measured after EC20 choline addition | actives 62% (n = 2,500) | shares compounds with CHT allo act;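 active means duplicate-averaged ratio beyond 3 SD from buffer wells, up or down, though filed actives are nearly all decreases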
* marks the source's active call; other numbers are inactive results; i = inactive; · = no result shown. In the library only some 2.3% were active in any assay of this set; here they are far more common.

SMILES	Pemphigus Ab inh	GPR7 antag	CHT inh	CHT allo act	T cell HTS	pCIP destab	CHT act confirm	HEK293 MP dye
CCN(CC)CCNc1ccc(CO)c2oc3ccccc3c(=O)c12	108	·	·	·	·	·	·	·
COCC1CCN(Cc2cn[nH]c2-c2ccc(OC)cc2F)C1 (centres undefined)	96	-9	i	i	344	-12	21*	i
CCN1CCN(c2nc3c(C)cccn3c(=O)c2/C=C(\C#N)C(=O)NCCOC)CC1	105	9	i	8.7*	195	4	60*	-62*
C[C@H](NC(=O)c1ncn2c1C(=O)NC[C@H]2C)c1ccccc1	99	·	·	·	·	·	·	·
Cc1ccc(S(=O)(=O)N2C[C@H]3C(=O)C[C@@H](c4ccccc4F)N(S(=O)(=O)c4ccc(C)cc4)[C@H]3C[C@H]2c2cccc3ccccc23)cc1	93	·	·	·	·	·	·	·
COc1ccc(N(C)S(=O)(=O)c2cccc3cccnc23)c(OC)c1	98	-1	i	i	435	-9	·	·
Cc1ccc(S(=O)(=O)Nc2ccc(NC(=O)c3cccs3)cc2)cc1	106	2	i	i	295	-6	·	·
COc1ccc2c(c1)C(C)=CC(C)(C)N2S(=O)(=O)c1ccc(C)cc1	104	19	i	7.9*	451	-52	41*	i
O=C(Nc1ccccc1)c1ccc(S(=O)(=O)Nc2cccc(O)c2)cc1	109	10	i	i	261	-7	·	·
CN1CCN(c2nc3ccccn3c(=O)c2C=O)CC1	116	-9	i	6.3*	276	-1	48*	-45*
O=C(NCCc1ccc(F)cc1)c1cc([N+](=O)[O-])ccc1N1CCOCC1	100	·	i	i	655	·	2	i
CC(=NCCCn1ccnc1)C1=C(O)c2ccccc2C1=O	97	-14	i	i	27	5	29*	-38*
CC1(C)C[C@@H]2C[C@@](C)(CN2C(=O)c2ccccc2)C1	108	-13	i	i	543	-2	·	·
Cc1cc(NCCN2CCOCC2)c2ccc3ccccc3c2n1	101	6	i	6.8*	348	10	39*	-41*
Cc1ccc(NC(=O)c2ccc(OC(=O)c3ccco3)cc2)cc1	87	1	i	i	290	-14	·	·
c1ccc(CN2CCN(CCCNc3ccc4nnc(-c5ccccc5)n4n3)CC2)cc1	107	-7	i	7.8*	334	7	54*	-48*
CCOC(=O)/C=C/C(=O)Nc1ccc(S(=O)(=O)Nc2c(C)cc(C)cc2C)cc1	99	-7	i	i	194	3	·	·
CC[n+]1c(C)cc2c(sc3ccccc32)c1C	98	-3	·	·	·	-11	·	·
CCN(CC)CCNc1ccc(CO)c2sc3ccccc3c(=O)c12	99	-4	i	6.4*	665	-4	44*	-49*
COc1ccc(NC(=S)NC(C)c2ccncc2)cc1OC (centres undefined)	99	-11	i	i	657	2	18*	i
NC(=O)CCCn1c(C(=O)c2ccc(Cl)cc2)c2ccc([N+](=O)[O-])cc2[n+]1[O-]	106	·	i	i	141	·	·	·
O=C(CCCN1C(=O)c2cccc3cccc(c23)C1=O)N1CCN(c2ccccc2O)CC1	100	-11	i	i	264	-10	·	·
CC(Sc1ccc(Cl)cc1)C(=O)Nc1ccccc1-c1ccccc1 (centres undefined)	103	-3	i	7*	330	-11	35*	i
CCOc1ccc(Nc2nc(NCC3CCCO3)c3ccccc3n2)cc1 (centres undefined)	101	9	i	i	231	-3	23*	-31*
COC(=O)/C(=N/Nc1ccc(C)cc1)N1CCCc2ccccc21	103	8	i	8.1*	441	4	-1	i
